Source: ChEMBL document CHEMBL1221342, “Synthesis and in vitro antitumor activity of new 4,5-dihydropyrazole derivatives” (Bioorg Med Chem, 2010)

Columns and labels:
Format in all cases: functional
MOLT-4 = experiment: Growth inhibition of human MOLT4 cells after 48 hrs by SRB assay; details: MOLT-4, 48 h
Outline: (§1)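 NCI 60-cell-line screen. Cells grown in RPMI1640 with 5% fetal calf serum and 2 mM L-glutamine, with inoculum density set by cell line. Preincubated 24 h, then given compound in DMSO at 10^-4 to 10^-8 M (five 10-fold steps) for 48 h continuous exposure. Growth measured by SRB protein assay. GI50, TGI and LC50 reported as –log molar.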

BT-549 = experiment: Growth inhibition of human BT549 cells after 48 hrs by SRB assay; details: BT-549, 48 h; outline: as §1
A498 = experiment: Growth inhibition of human A498 cells after 48 hrs by SRB assay; details: A498, 48 h; outline: as §1
HL-60(TB) = experiment: Growth inhibition of human HL-60(TB) cells after 48 hrs by SRB assay; details: HL-60, 48 h
Outline: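 NCI 60-cell-line screen: cells grown in RPMI1640 with 5% fetal calf serum and 2 mM L-glutamine, preincubated 24 h, then exposed to compound in DMSO at five concentrations (10^-4 to 10^-8 M) for 48 h continuous exposure. Growth estimated by sulforhodamine B protein assay; reported as pGI50 (-log molar concentration inhibiting net cell growth by 50%).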

UO-31 = experiment: Growth inhibition of human UO31 cells after 48 hrs by SRB assay; details: UO-31, 48 h; outline: as §1
MDA-MB-468 = experiment: Growth inhibition of human MDA-MB-468 cells after 48 hrs by SRB assay; details: MDA-MB-468, 48 h; outline: as §1
T47D = experiment: Growth inhibition of human T47D cells after 48 hrs by SRB assay; outline: as §1
[1] = Growth inhibition of human […] cells after 48 hrs by SRB assay; outline: as §1
RXF 393 = experiment: Growth inhibition of human RXF393 cells after 48 hrs by SRB assay; details: RXF 393, 48 h; outline: as §1
HCT-116 = experiment: Growth inhibition of human HCT116 cells after 48 hrs by SRB assay; details: HCT-116, 48 h; outline: as §1
IGROV-1 = experiment: Growth inhibition of human IGROV1 cells after 48 hrs by SRB assay; details: IGROV-1, 48 h; outline: as §1
KM12 = experiment: Growth inhibition of human KM12 cells after 48 hrs by SRB assay; details: KM12, 48 h; outline: as §1
MCF7 = experiment: Growth inhibition of human MCF7 cells after 48 hrs by SRB assay; details: MCF7, 48 h; outline: as §1
SF-295 = experiment: Growth inhibition of human SF295 cells after 48 hrs by SRB assay; details: SF-295, 48 h; outline: as §1
SF-268 = experiment: Growth inhibition of human SF268 cells after 48 hrs by SRB assay; details: SF-268, 48 h; outline: as §1
SK-OV-3 = experiment: Growth inhibition of human SKOV3 cells after 48 hrs by SRB assay; details: SK-OV-3, 48 h; outline: as §1
K562 = experiment: Growth inhibition of human K562 cells after 48 hrs by SRB assay; details: K562, 48 h; outline: as §1
OVCAR-3 = experiment: Growth inhibition of human OVCAR-3 cells after 48 hrs by SRB assay; details: OVCAR-3, 48 h; outline: as §1
NCI-H460 = experiment: Growth inhibition of human NCI-H460 cells after 48 hrs by SRB assay; details: NCI-H460, 48 h; outline: as §1
OVCAR-8 = experiment: Growth inhibition of human OVCAR8 cells after 48 hrs by SRB assay; details: OVCAR-8, 48 h; outline: as §1
[2] = Growth inhibition of human Hs 578T cells after 48 hrs by SRB assay; outline: as §1
PC-3 = experiment: Growth inhibition of human PC3 cells after 48 hrs by SRB assay; details: PC-3, 48 h; outline: as §1
TK-10 = experiment: Growth inhibition of human TK10 cells after 48 hrs by SRB assay; details: TK-10, 48 h; outline: as §1
HCC 2998 = experiment: Growth inhibition of human HCC2998 cells after 48 hrs by SRB assay; details: HCC 2998, 48 h; outline: as §1
U-251 = experiment: Growth inhibition of human U251 cells after 48 hrs by SRB assay; details: U-251, 48 h; outline: as §1
OVCAR-4 = experiment: Growth inhibition of human OVCAR4 cells after 48 hrs by SRB assay; details: OVCAR-4, 48 h; outline: as §1
HOP-62 = experiment: Growth inhibition of human HOP62 cells after 48 hrs by SRB assay; details: HOP-62, 48 h; outline: as §1
NCI/ADR-RES = experiment: Growth inhibition of human NCI/ADR-RES cells after 48 hrs by SRB assay; outline: as §1
EKVX = experiment: Growth inhibition of human EKVX cells after 48 hrs by SRB assay; outline: as §1
UACC-62 = experiment: Growth inhibition of human UACC62 cells after 48 hrs by SRB assay; details: UACC-62, 48 h; outline: as §1
SK-MEL-5 = experiment: Growth inhibition of human SK-MEL-5 cells after 48 hrs by SRB assay; details: SK-MEL-5, 48 h; outline: as §1
MDA-MB-435 = experiment: Growth inhibition of human MDA-MB-435 cells after 48 hrs by SRB assay; details: MDA-MB-435, 48 h; outline: as §1
SF-539 = experiment: Growth inhibition of human SF539 cells after 48 hrs by SRB assay; details: SF-539, 48 h; outline: as §1
HT-29 = experiment: Growth inhibition of human HT-29 cells after 48 hrs by SRB assay; details: HT-29, 48 h; outline: as §1
CCRF-CEM = experiment: Growth inhibition of human CCRF-CEM cells after 48 hrs by SRB assay; outline: as §1
COLO 205 = experiment: Growth inhibition of human COLO205 cells after 48 hrs by SRB assay; details: COLO 205, 48 h; outline: as §1
Malme-3M = experiment: Growth inhibition of human MALME-3M cells after 48 hrs by SRB assay; outline: as §1

COc1ccc(C2CC(c3cc(OC)c(OC)c(OC)c3)=NN2)cc1 (centres undefined)
GI50 (MOLT-4): 5.01 µM
TGI (MOLT-4; read-out: pTGI (converted)): 25.1 µM
GI50 (BT-549): 7.94 µM
TGI (BT-549; read-out: pTGI (converted)): > 100 µM
GI50 (A498): 6.31 µM
TGI (A498; read-out: pTGI (converted)): 50.1 µM
GI50 (HL-60(TB)): 2 µM
TGI (HL-60(TB); read-out: pTGI (converted)): 12.6 µM
GI50 (UO-31): 5.01 µM
TGI (UO-31; read-out: pTGI (converted)): > 100 µM
GI50 (MDA-MB-468): 3.98 µM
TGI (MDA-MB-468; read-out: pTGI (converted)): 63.1 µM
GI50 (T47D): 3.98 µM
TGI (T47D; read-out: pTGI (converted)): > 100 µM
GI50 [1]: 3.16 µM
TGI ([1]; read-out: pTGI (converted)): 20 µM
GI50 (RXF 393): 10 µM
TGI (RXF 393; read-out: pTGI (converted)): > 100 µM
GI50 (HCT-116): 3.98 µM
TGI (HCT-116; read-out: pTGI (converted)): > 100 µM
GI50 (IGROV-1): 6.31 µM
TGI (IGROV-1; read-out: pTGI (converted)): > 100 µM
GI50 (KM12): 3.98 µM
TGI (KM12; read-out: pTGI (converted)): > 100 µM
GI50 (MCF7): 2.51 µM
TGI (MCF7; read-out: pTGI (converted)): 25.1 µM
GI50 (SF-295): 5.01 µM
TGI (SF-295; read-out: pTGI (converted)): > 100 µM
GI50 (SF-268): 20 µM
TGI (SF-268; read-out: pTGI (converted)): > 100 µM
GI50 (SK-OV-3): 12.6 µM
TGI (SK-OV-3; read-out: pTGI (converted)): > 100 µM
GI50 (K562): 2.51 µM
TGI (K562; read-out: pTGI (converted)): > 100 µM
GI50 (OVCAR-3): 3.98 µM
TGI (OVCAR-3; read-out: pTGI (converted)): 50.1 µM
GI50 (NCI-H460): 3.16 µM
TGI (NCI-H460; read-out: pTGI (converted)): 30.2 µM
GI50 (OVCAR-8): 25.1 µM
TGI (OVCAR-8; read-out: pTGI (converted)): > 100 µM
GI50 [2]: 15.8 µM
TGI ([2]; read-out: pTGI (converted)): > 100 µM
GI50 (PC-3): 6.31 µM
TGI (PC-3; read-out: pTGI (converted)): > 100 µM
GI50 (TK-10): 39.8 µM
TGI (TK-10; read-out: pTGI (converted)): > 100 µM
GI50 (HCC 2998): 10 µM
TGI (HCC 2998; read-out: pTGI (converted)): 39.8 µM
GI50 (U-251): 3.98 µM
TGI (U-251; read-out: pTGI (converted)): > 100 µM
GI50 (OVCAR-4): 12.6 µM
TGI (OVCAR-4; read-out: pTGI (converted)): > 100 µM
GI50 (HOP-62): 31.6 µM
TGI (HOP-62; read-out: pTGI (converted)): > 100 µM
GI50 (NCI/ADR-RES): 6.31 µM
TGI (NCI/ADR-RES; read-out: pTGI (converted)): > 100 µM
GI50 (EKVX): 10 µM
TGI (EKVX; read-out: pTGI (converted)): > 100 µM
GI50 (UACC-62): 7.94 µM
TGI (UACC-62; read-out: pTGI (converted)): > 100 µM
GI50 (SK-MEL-5): 3.98 µM
TGI (SK-MEL-5; read-out: pTGI (converted)): 25.1 µM
GI50 (MDA-MB-435): 3.16 µM
TGI (MDA-MB-435; read-out: pTGI (converted)): 20 µM
GI50 (SF-539): 6.31 µM
TGI (SF-539; read-out: pTGI (converted)): 39.8 µM
GI50 (HT-29): 3.98 µM
TGI (HT-29; read-out: pTGI (converted)): > 100 µM
GI50 (CCRF-CEM): 6.31 µM
TGI (CCRF-CEM; read-out: pTGI (converted)): > 100 µM
GI50 (COLO 205): 3.98 µM
TGI (COLO 205; read-out: pTGI (converted)): 31.6 µM
GI50 (Malme-3M): 25.1 µM
TGI (Malme-3M; read-out: pTGI (converted)): > 100 µM
